# Data: ChEMBL document CHEMBL4406880, “Design, synthesis, and bioactivity of dihydropyrimidine derivatives as kinesin spindle protein inhibitors” (Bioorg Med Chem, 2019)
# Key:
# Format in all cases: functional
# BT-549 = experiment: Growth inhibition of human BT549 cells incubated for 48 hrs by sulforhodamine B assay; conditions: BT-549, 48 h
# Summary of the method: (§1)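 NCI-60 five-dose mode: five tenfold dilutions (0.01, 0.1, 1, 10, 100 µM) are applied for 48 h to cells in RPMI 1640 with 5% FBS at 37 °C. Endpoint is TCA fixation with sulforhodamine B read at 515 nm. % growth comes from the 0 h and control absorbances. GI50 is the concentration giving a 50% reduction in net cell growth.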
# SK-MEL-28 = experiment: Growth inhibition of human SK-MEL-28 cells incubated for 48 hrs by sulforhodamine B assay; conditions: SK-MEL-28, 48 h
# Summary of the method: (§2)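 NCI-60 five-dose SRB assay. Cells were exposed for 48 h to tenfold dilutions of 0.01, 0.1, 1, 10 and 100 µM, in RPMI 1640 with 5% FBS. Plates fixed with TCA at the time of drug addition served as the time-zero reference. GI50 is the concentration giving a 50% reduction in net growth. TGI is total growth inhibition. LC50 is a net 50% loss of the initial cells.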
# UACC-257 = experiment: Growth inhibition of human UACC257 cells assessed as cell viability at 0.001 uM incubated for 48 hrs by sulforhodamine B assay relative to control; conditions: UACC-257, 48 h, read-out: Activity
# LOX IMVI = experiment: Growth inhibition of human LOXIMVI cells assessed as cell viability at 0.1 uM incubated for 48 hrs by sulforhodamine B assay; conditions: read-out: Activity
# CAKI-1 [1] = experiment: Growth inhibition of human Caki1 cells incubated for 48 hrs by sulforhodamine B assay; conditions: CAKI-1, 48 h; summary of the method: as §1
# OVCAR-8 = experiment: Growth inhibition of human OVCAR8 cells incubated for 48 hrs by sulforhodamine B assay; conditions: OVCAR-8, 48 h; summary of the method: as §2
# NCI-H322M [2] = experiment: Growth inhibition of human NCI-H322M cells assessed as cell viability at 0.001 uM incubated for 48 hrs by sulforhodamine B assay relative to control; conditions: read-out: Activity
# MDA-MB-435 = experiment: Growth inhibition of human MDA-MB-435 cells assessed as cell viability at 1 uM incubated for 48 hrs by sulforhodamine B assay; conditions: MDA-MB-435, 48 h, read-out: Activity
# OVCAR-3 = experiment: Growth inhibition of human OVCAR3 cells incubated for 48 hrs by sulforhodamine B assay; conditions: OVCAR-3, 48 h
# Summary of the method: (§3)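 NCI-60 five-dose SRB assay in RPMI 1640 with 5% FBS, 37 °C, 5% CO2. Compound given at five tenfold dilutions, 0.01–100 µM, for 48 h. Adherent cells fixed with TCA, suspension cells with 16% final TCA. Bound SRB read at 515 nm and growth calculated against time-zero and untreated controls. GI50 taken from dose–response curves as the concentration giving a 50% decrease in net cell growth.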
# CAKI-1 [3] = experiment: Growth inhibition of human Caki1 cells assessed as cell viability at 100 uM incubated for 48 hrs by sulforhodamine B assay; conditions: CAKI-1, 48 h, read-out: Activity
# NCI-H322M [4] = experiment: Growth inhibition of human NCI-H322M cells assessed as cell viability at 100 uM incubated for 48 hrs by sulforhodamine B assay; conditions: read-out: Activity
# NCI-H23 = experiment: Growth inhibition of human NCI-H23 cells incubated for 48 hrs by sulforhodamine B assay; conditions: NCI-H23, 48 h; summary of the method: as §3
# IGROV-1 = experiment: Growth inhibition of human IGROV1 cells incubated for 48 hrs by sulforhodamine B assay; conditions: IGROV-1, 48 h; summary of the method: as §3
# CCRF-CEM = experiment: Growth inhibition of human CCRF-CEM cells assessed as cell viability at 100 uM incubated for 48 hrs by sulforhodamine B assay; conditions: read-out: Activity
# NCI-H226 = experiment: Growth inhibition of human NCI-H226 cells incubated for 48 hrs by sulforhodamine B assay; conditions: NCI-H226, 48 h; summary of the method: as §3
# UACC-62 = experiment: Growth inhibition of human UACC62 cells assessed as cell viability at 0.001 uM incubated for 48 hrs by sulforhodamine B assay relative to control; conditions: UACC-62, 48 h, read-out: Activity
# 786-0 = experiment: Growth inhibition of human 786-0 cells assessed as cell viability at 0.001 uM incubated for 48 hrs by sulforhodamine B assay relative to control; conditions: 786-0, 48 h, read-out: Activity
# T47D = experiment: Growth inhibition of human T47D cells incubated for 48 hrs by sulforhodamine B assay; summary of the method: as §2
# A549 = experiment: Growth inhibition of human A549/ATCC cells assessed as cell viability at 0.1 uM incubated for 48 hrs by sulforhodamine B assay; conditions: A549, 48 h, read-out: Activity; summary of the method: as §1
# SF-539 = experiment: Growth inhibition of human SF539 cells assessed as cell viability at 0.1 uM incubated for 48 hrs by sulforhodamine B assay; conditions: SF-539, 48 h, read-out: Activity
# SK-MEL-2 = experiment: Growth inhibition of human SK-MEL-2 cells incubated for 48 hrs by sulforhodamine B assay; conditions: SK-MEL-2, 48 h; summary of the method: as §2
# [5] = read-out: LC50 (the source's name)
# [6] = read-out: pLC50 (the source's name) (converted)
smiles,measurement,setting,value
CC1=C(C(=O)OCc2ccccc2)C(c2ccc3c(c2)OCO3)n2c(nc3ccccc32)N1 (racemic),GI50,BT-549; read-out: GI50,0.92 µM
same,CC50,BT-549; [5],> 100 µM
same,TGI,BT-549; read-out: TGI,> 100 µM
same,GI50,BT-549; read-out: pGI50 (converted),0.912 µM
same,CC50,BT-549; [6],> 100 µM
same,TGI,BT-549; read-out: pTGI,> 100 µM
same,GI50,SK-MEL-28; read-out: GI50,> 100 µM
same,LC50,SK-MEL-28; read-out: LC50,> 100 µM
same,TGI,SK-MEL-28; read-out: TGI,> 100 µM
same,GI50,SK-MEL-28; read-out: pGI50 (converted),> 100 µM
same,LC50,SK-MEL-28; read-out: pLC50 (converted),> 100 µM
same,TGI,SK-MEL-28; read-out: pTGI,> 100 µM
same,viability at 0.001 µM,UACC-257,88%
same,viability at 0.1 µM,LOX IMVI,93%
same,GI50,CAKI-1 [1]; read-out: GI50,0.28 µM
same,CC50,CAKI-1 [1]; [5],> 100 µM
same,TGI,CAKI-1 [1]; read-out: TGI,> 100 µM
same,GI50,CAKI-1 [1]; read-out: pGI50 (converted),0.282 µM
same,CC50,CAKI-1 [1]; [6],> 100 µM
same,TGI,CAKI-1 [1]; read-out: pTGI,> 100 µM
same,GI50,OVCAR-8; read-out: GI50,0.63 µM
same,CC50,OVCAR-8; [5],> 100 µM
same,TGI,OVCAR-8; read-out: TGI,> 100 µM
same,GI50,OVCAR-8; read-out: pGI50 (converted),0.631 µM
same,CC50,OVCAR-8; [6],> 100 µM
same,TGI,OVCAR-8; read-out: pTGI,> 100 µM
same,viability at 0.001 µM,NCI-H322M [2],96%
same,viability at 1 µM,MDA-MB-435,-39%
same,GI50,OVCAR-3; read-out: GI50,0.26 µM
same,CC50,OVCAR-3; [5],> 100 µM
same,TGI,OVCAR-3; read-out: TGI,1.09 µM
same,GI50,OVCAR-3; read-out: pGI50 (converted),0.257 µM
same,CC50,OVCAR-3; [6],> 100 µM
same,TGI,OVCAR-3; read-out: pTGI (converted),1.1 µM
same,viability at 100 µM,CAKI-1 [3],23%
same,viability at 100 µM,NCI-H322M [4],50%
same,GI50,NCI-H23; read-out: GI50,31.8 µM
same,LC50,NCI-H23; read-out: LC50,> 100 µM
same,TGI,NCI-H23; read-out: TGI,> 100 µM
same,GI50,NCI-H23; read-out: pGI50 (converted),31.6 µM
same,LC50,NCI-H23; read-out: pLC50 (converted),> 100 µM
same,TGI,NCI-H23; read-out: pTGI,> 100 µM
same,GI50,IGROV-1; read-out: GI50,0.62 µM
same,CC50,IGROV-1; [5],> 100 µM
same,TGI,IGROV-1; read-out: TGI,> 100 µM
same,GI50,IGROV-1; read-out: pGI50 (converted),0.617 µM
same,CC50,IGROV-1; [6],> 100 µM
same,TGI,IGROV-1; read-out: pTGI,> 100 µM
same,viability at 100 µM,CCRF-CEM,18%
same,GI50,NCI-H226; read-out: GI50,> 100 µM
same,LC50 (concentration killing 50% of starting cells),NCI-H226; read-out: LC50,> 100 µM
same,TGI,NCI-H226; read-out: TGI,> 100 µM
same,GI50,NCI-H226; read-out: pGI50 (converted),> 100 µM
same,LC50 (concentration killing 50% of starting cells),NCI-H226; read-out: pLC50 (converted),> 100 µM
same,TGI,NCI-H226; read-out: pTGI,> 100 µM
same,viability at 0.001 µM,UACC-62,90%
same,viability at 0.001 µM,786-0,94%
same,GI50,T47D; read-out: GI50,0.48 µM
same,CC50,T47D; [5],> 100 µM
same,TGI,T47D; read-out: TGI,> 100 µM
same,GI50,T47D; read-out: pGI50 (converted),0.479 µM
same,CC50,T47D; [6],> 100 µM
same,TGI,T47D; read-out: pTGI,> 100 µM
same,viability at 0.1 µM,A549,99%
same,viability at 0.1 µM,SF-539,92%
same,GI50,SK-MEL-2; read-out: GI50,1.29 µM
same,LC50,SK-MEL-2; read-out: LC50,> 100 µM
same,TGI,SK-MEL-2; read-out: TGI,> 100 µM
same,GI50,SK-MEL-2; read-out: pGI50 (converted),1.29 µM
same,LC50,SK-MEL-2; read-out: pLC50 (converted),> 100 µM
same,TGI,SK-MEL-2; read-out: pTGI,> 100 µM
